Experimental data from ChEMBL document CHEMBL5303300, “EUbOPEN Chemogenomics Library - Multiplex” (2023).
Several values for one entry are separate records, joined by “and”; a condition that tells them apart may be missing. Equal values may be shown once.

Legend:
U2OS = assay: Multiplex assay against U2OS; format: toxicity, cell-based; details: human, number of replicates 2
Outline: (§1)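 Imaging took place on a CQ1 microscope at 37°C and 5% CO2 once compound had been added to live cells stained at seeding with Hoechst33342, BioTracker Green Microtubule Cytoskeleton Dye, MitoTracker Red and Annexin V Alexa Fluor 680. CellPathfinder machine-learning gating classed cells as Hoechst high-intensity objects or normal cells, classed normal cells as having healthy, pyknosed or fragmented nuclei, and classed pyknosed cells as mitotic or apoptotic. Tubulin, mitochondrial-mass and membrane-permeability phenotypes are per cents of the healthy-nucleus cells.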

Fibroblast = assay: Multiplex assay against human fibroblast; format: toxicity, cell-based; details: number of replicates 2; outline: as §1
[1] = 12 h, 1 µM, compound concentration 1 uM
[2] = 12 h, 10 µM, compound concentration 10 uM
[3] = 24 h, 1 µM, compound concentration 1 uM
[4] = 24 h, 10 µM, compound concentration 10 uM
[5] = 48 h, 1 µM, compound concentration 1 uM
[6] = 48 h, 10 µM, compound concentration 10 uM

N[C@@H]1c2cccnc2[C@H](OC(=O)N2CCC(n3c(=O)[nH]c4ncccc43)CC2)CC[C@H]1c1cccc(F)c1F [RIMEGEPANT] was tested, and the “Population Apoptotic (%)” value (U2OS; [1]) was 40% and 54%, the “Population Fragmented Nuclei (%)” value (U2OS; [1]) was 11% and 5% and the “Population Healthy Nuclei (%)” value (U2OS; [1]) was 79% and 84%. The “Population Hoechst High Intensity Objects (%)” value (U2OS; [1]) was 0%, the “Population Membrane Permeable-Phenotype (%)” value (U2OS; [1]) was 0% and 4% and the “Population Mitochondria Different-Phenotype (%)” value (U2OS; [1]) was 0% and 1%. The “Population Mitotic Cells (%)” value (U2OS; [1]) was 60% and 45%, the “Population Normal (%)” value (U2OS; [1]) was 100% and the “Population Pyknosed Nuclei (%)” value (U2OS; [1]) was 9%. The “Population Tubulin-Different-Phenotype (%)” value (U2OS; [1]) was 90% and 65%, the “Population Apoptotic (%)” value (U2OS; [2]) was 60% and 51% and the “Population Fragmented Nuclei (%)” value (U2OS; [2]) was 0% and 5%. For the same compound, the “Population Healthy Nuclei (%)” value (U2OS; [2]) was 88% and 83%, the “Population Hoechst High Intensity Objects (%)” value (U2OS; [2]) was 0% and the “Population Membrane Permeable-Phenotype (%)” value (U2OS; [2]) was 0% and 8%. For the same compound, the “Population Mitochondria Different-Phenotype (%)” value (U2OS; [2]) was 8% and 11%, the “Population Mitotic Cells (%)” value (U2OS; [2]) was 40% and 48% and the “Population Normal (%)” value (U2OS; [2]) was 100%. The “Population Pyknosed Nuclei (%)” value (U2OS; [2]) was 11% and 10%, the “Population Tubulin-Different-Phenotype (%)” value (U2OS; [2]) was 37% and 34% and the “Population Apoptotic (%)” value (U2OS; [3]) was 50% and 57%. The “Population Fragmented Nuclei (%)” value (U2OS; [3]) was 7% and 3%, the “Population Healthy Nuclei (%)” value (U2OS; [3]) was 82% and 86% and the “Population Hoechst High Intensity Objects (%)” value (U2OS; [3]) was 0%. For the same compound, the “Population Membrane Permeable-Phenotype (%)” value (U2OS; [3]) was 2% and 4%, the “Population Mitochondria Different-Phenotype (%)” value (U2OS; [3]) was 0% and 2% and the “Population Mitotic Cells (%)” value (U2OS; [3]) was 50% and 42%. The “Population Normal (%)” value (U2OS; [3]) was 100%, the “Population Pyknosed Nuclei (%)” value (U2OS; [3]) was 10% and 9% and the “Population Tubulin-Different-Phenotype (%)” value (U2OS; [3]) was 87% and 71%. For the same compound, the “Population Apoptotic (%)” value (U2OS; [4]) was 66% and 76%, the “Population Fragmented Nuclei (%)” value (U2OS; [4]) was 8% and 3% and the “Population Healthy Nuclei (%)” value (U2OS; [4]) was 79% and 89%. The “Population Hoechst High Intensity Objects (%)” value (U2OS; [4]) was 0%, the “Population Membrane Permeable-Phenotype (%)” value (U2OS; [4]) was 0% and 6% and the “Population Mitochondria Different-Phenotype (%)” value (U2OS; [4]) was 10% and 16%. For the same compound, the “Population Mitotic Cells (%)” value (U2OS; [4]) was 33% and 24%, the “Population Normal (%)” value (U2OS; [4]) was 100% and the “Population Pyknosed Nuclei (%)” value (U2OS; [4]) was 12% and 6%. For the same compound, the “Population Tubulin-Different-Phenotype (%)” value (U2OS; [4]) was 28% and 27%, the “Population Apoptotic (%)” value (U2OS; [5]) was 61% and 62% and the “Population Fragmented Nuclei (%)” value (U2OS; [5]) was 8% and 3%. The “Population Healthy Nuclei (%)” value (U2OS; [5]) was 77% and 89%, the “Population Hoechst High Intensity Objects (%)” value (U2OS; [5]) was 0% and the “Population Membrane Permeable-Phenotype (%)” value (U2OS; [5]) was 1%. For the same compound, the “Population Mitochondria Different-Phenotype (%)” value (U2OS; [5]) was 2% and 1%, the “Population Mitotic Cells (%)” value (U2OS; [5]) was 38% and 37% and the “Population Normal (%)” value (U2OS; [5]) was 100%. For the same compound, the “Population Pyknosed Nuclei (%)” value (U2OS; [5]) was 14% and 7%, the “Population Tubulin-Different-Phenotype (%)” value (U2OS; [5]) was 94% and 84% and the “Population Apoptotic (%)” value (U2OS; [6]) was 53% and 70%. For the same compound, the “Population Fragmented Nuclei (%)” value (U2OS; [6]) was 3%, the “Population Healthy Nuclei (%)” value (U2OS; [6]) was 73% and 86% and the “Population Hoechst High Intensity Objects (%)” value (U2OS; [6]) was 0%. For the same compound, the “Population Membrane Permeable-Phenotype (%)” value (U2OS; [6]) was 4% and 3%, the “Population Mitochondria Different-Phenotype (%)” value (U2OS; [6]) was 2% and 9% and the “Population Mitotic Cells (%)” value (U2OS; [6]) was 46% and 29%. The “Population Normal (%)” value (U2OS; [6]) was 100%, the “Population Pyknosed Nuclei (%)” value (U2OS; [6]) was 22% and 9% and the “Population Tubulin-Different-Phenotype (%)” value (U2OS; [6]) was 30% and 33%. For the same compound, the “Population Apoptotic (%)” value (Fibroblast; [1]) was 56% and 33%, the “Population Fragmented Nuclei (%)” value (Fibroblast; [1]) was 6% and 16% and the “Population Healthy Nuclei (%)” value (Fibroblast; [1]) was 56% and 69%. The “Population Hoechst High Intensity Objects (%)” value (Fibroblast; [1]) was 0% and 3%, the “Population Membrane Permeable-Phenotype (%)” value (Fibroblast; [1]) was 5% and 7% and the “Population Mitochondria Different-Phenotype (%)” value (Fibroblast; [1]) was 1% and 0%. The “Population Mitotic Cells (%)” value (Fibroblast; [1]) was 43% and 66%, the “Population Normal (%)” value (Fibroblast; [1]) was 100% and 96% and the “Population Pyknosed Nuclei (%)” value (Fibroblast; [1]) was 37% and 14%. The “Population Tubulin-Different-Phenotype (%)” value (Fibroblast; [1]) was 20% and 21%, the “Total Cell Count” value (Fibroblast; [1]) was 129 and 236 and the “Population Apoptotic (%)” value (Fibroblast; [2]) was 47% and 44%. For the same compound, the “Population Fragmented Nuclei (%)” value (Fibroblast; [2]) was 14% and 13%, the “Population Healthy Nuclei (%)” value (Fibroblast; [2]) was 75% and the “Population Hoechst High Intensity Objects (%)” value (Fibroblast; [2]) was 0%. The “Population Membrane Permeable-Phenotype (%)” value (Fibroblast; [2]) was 9% and 14%, the “Population Mitochondria Different-Phenotype (%)” value (Fibroblast; [2]) was 5% and 4% and the “Population Mitotic Cells (%)” value (Fibroblast; [2]) was 52% and 55%. For the same compound, the “Population Normal (%)” value (Fibroblast; [2]) was 100%, the “Population Pyknosed Nuclei (%)” value (Fibroblast; [2]) was 10% and 11% and the “Population Tubulin-Different-Phenotype (%)” value (Fibroblast; [2]) was 61% and 59%. The “Total Cell Count” value (Fibroblast; [2]) was 183 and 237, the “Population Apoptotic (%)” value (Fibroblast; [3]) was 54% and 32% and the “Population Healthy Nuclei (%)” value (Fibroblast; [3]) was 60% and 61%. For the same compound, the “Population Hoechst High Intensity Objects (%)” value (Fibroblast; [3]) was 0% and 2%, the “Population Membrane Permeable-Phenotype (%)” value (Fibroblast; [3]) was 10% and 1% and the “Population Mitochondria Different-Phenotype (%)” value (Fibroblast; [3]) was 0%. The “Population Mitotic Cells (%)” value (Fibroblast; [3]) was 45% and 67%, the “Population Normal (%)” value (Fibroblast; [3]) was 99% and 97% and the “Population Pyknosed Nuclei (%)” value (Fibroblast; [3]) was 35% and 18%. For the same compound, the “Population Tubulin-Different-Phenotype (%)” value (Fibroblast; [3]) was 22% and 15%, the “Total Cell Count” value (Fibroblast; [3]) was 124 and 234 and the “Population Apoptotic (%)” value (Fibroblast; [4]) was 47% and 64%. For the same compound, the “Population Fragmented Nuclei (%)” value (Fibroblast; [4]) was 12% and the “Population Healthy Nuclei (%)” value (Fibroblast; [4]) was 78% and 80%.
